Experimental data as given in ChEMBL document CHEMBL4017524, “A Novel Arylurea Fatty Acid That Targets the Mitochondrion and Depletes Cardiolipin To Promote Killing of Breast Cancer Cells” (J Med Chem, 2017).
Activity calls are given as the source filed them. No cut-off for these calls is given here.

What was measured:
MDA-MB-231 [1] = test: Cytotoxicity against human MDA-MB-231 cells assessed as decrease in ATP production at 10 uM after 24 to 48 hrs by CellTiter-Glo luminescent assay; assay type: functional, cell-based
MDA-MB-231 [2] = test: Induction of apoptosis in human MDA-MB-231 cells assessed as mitochondrial membrane disruption by measuring red to green fluorescence ratio at 10 uM after 24 hrs by JC-1 staining based microscopic method relative to control; assay type: functional
Method in brief: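 Cells exposed for 24 h at 10 µM, then stained with the cationic dye JC-1. Red (aggregate, intact inner membrane) to green (monomer) fluorescence ratio expressed relative to DMSO control. Mean±SEM of three experiments.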

MDA-MB-231 [3] = test: Induction of apoptosis in human MDA-MB-231 cells assessed as increase in caspases 3/7 activity at 10 uM after 48 hrs by Caspase-Glo assay; assay type: functional, cell-based
MDA-MB-231 [4] = test: Cytotoxicity against human MDA-MB-231 cells assessed as decrease in cell viability at 40 uM after 48 hrs by crystal violet staining based assay; assay type: functional
MDA-MB-231 [5] = test: Cytotoxicity against human MDA-MB-231 cells assessed as decrease in cell adherence at 40 uM after 48 hrs by crystal violet staining based assay; assay type: functional
Mus musculus = test: Toxicity in Balb/c nude mouse assessed as change in body weight at 2.5 to 40 mg/kg, ip qd for 5 days; assay type: organism-based; conditions: in vivo, 120 h
Method in brief: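 Balb/c mice given 2.5-40 mg/kg intraperitoneally for 5 days. Weight gain and other signs of toxicity were monitored.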

MDA-MB-231 [6] = test: Induction of apoptosis in human MDA-MB-231 cells assessed as mitochondrial membrane disruption at 10 uM after 6 hrs by JC-1/Hoechst 33342 staining based fluorescence microscopic assay; assay type: functional, cell-based
Method in brief: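 Treatment with 10 µM or DMSO for 6 h. Cells were washed twice with serum-free medium, then incubated with JC-1 in serum-free medium at 37°C for 20 min. Hoechst 33342 nuclear counterstain, then fluorescence microscopy of green monomers versus red aggregates.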

MDA-MB-231 [7] = test: Antitumor activity against human MDA-MB-231 cells xenografted in Balb/c nu/nu mouse assessed as decrease in Ki67 biomarkers at 2.5 to 40 mg/kg, ip qd administered 6 days per week for 32 to 38 days by […] immunohistochemical analysis; assay type: functional, organism-based
Method in brief: (§1)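 Female nu/nu mice, 7 weeks old, n=5-8 per group. Each received 4x10⁵ cells in 100 µl by subcutaneous injection into the 4th mammary fat pad. Intraperitoneal dosing at graded doses. Body weights and tumour sizes were measured. Isolated tumour sections were stained for TUNEL (apoptosis) and Ki67 (proliferation), with DAPI nuclear stain.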

MDA-MB-231 [8] = test: Induction of mitochondrial membrane disruption in human MDA-MB-231 cells assessed as mitochondrial phosphatidylglycerol level at 14 uM after 24 hrs in presence of oleic acid; assay type: functional, cell-based
T47D [9] = test: Cytotoxicity against human T47D cells assessed as decrease in ATP production at 10 uM up to 72 hrs by CellTiter-Glo luminescent assay; assay type: functional, cell-based
MDA-MB-231 [10] = test: Cytotoxicity against human MDA-MB-231 cells assessed as decrease in cell viability at 40 uM after 48 hrs in presence of alpha-tocopherol by crystal violet staining based assay; assay type: functional
T47D [11] = test: Induction of apoptosis in human T47D cells assessed as increase in caspases 3/7 activity at 10 uM after 48 hrs by Caspase-Glo assay; assay type: functional, cell-based
MDA-MB-231 [12] = test: Cell cycle arrest in human MDA-MB-231 cells assessed as decrease in accumulation of G2M phase at 10 uM after 24 hrs by propidium iodide staining based flow cytometric analysis; assay type: functional
MDA-MB-468 [13] = test: Cytotoxicity against human MDA-MB-468 cells assessed as decrease in ATP production at 10 uM up to 72 hrs by CellTiter-Glo luminescent assay; assay type: functional, cell-based
MDA-MB-231 [14] = test: Induction of apoptosis in human MDA-MB-231 cells assessed as necrotic cells at 10 uM after 48 hrs by annexin VFITC/7AAD staining based flow cytometry (reference value: 1.5 +/- 0.2%); assay type: functional
Method in brief: (§2)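 Annexin V-FITC/7AAD flow cytometry of cells after 48 h at 10 µM. Quadrants: E4 annexin V only (early apoptotic), E2 dual-stained (late apoptotic), E1 7AAD only, E3 unstained (viable). Compared with DMSO control. Mean±SEM from three experiments.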

MDA-MB-231 [15] = test: Induction of mitochondrial membrane disruption in human MDA-MB-231 cells assessed as mitochondrial cardiolipin level at 14 uM after 24 hrs in presence of oleic acid; assay type: functional, cell-based
MDA-MB-231 [16] = test: Induction of apoptosis in human MDA-MB-231 cells assessed as late apoptotic cells at 10 uM after 48 hrs by annexin VFITC/7AAD staining based flow cytometry (reference value: 5.9 +/- 0.9%); assay type: functional; method in brief: as §2
MDA-MB-231 [17] = test: Antitumor activity against human MDA-MB-231 cells xenografted in Balb/c nu/nu mouse assessed as TUNEL positive cells at 2.5 to 40 mg/kg, ip qd administered 6 days per week for 32 to 38 days; assay type: functional, organism-based; method in brief: as §1
MDA-MB-231 [18] = test: Cell cycle arrest in human MDA-MB-231 cells assessed as accumulation at sub-G1 phase at 10 uM after 24 hrs by propidium iodide staining based flow cytometric analysis (reference value: 1.4 +/- 0.03%); assay type: functional
MDA-MB-231 [19] = test: Antitumor activity against human MDA-MB-231 cells xenografted in ip dosed Balb/c nu/nu mouse assessed as decrease in tumor volume administered once daily 6 days per week for 32 to 38 days; assay type: functional, organism-based; method in brief: as §1
MDA-MB-231 [20] = test: Cytotoxicity against human MDA-MB-231 cells assessed as ATP production at 10 uM after 24 hrs by CellTiter-Glo luminescent assay relative to control; assay type: functional
Method in brief: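 MDA-MB-231 cells exposed to 10 µM for 24 h, then ATP formation measured and expressed relative to DMSO-treated control. Basal ATP per 7.5 x 10⁴ cells was recorded at 24 h. Mean±SEM from three separate experiments.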

MDA-MB-231 [21] = test: Induction of apoptosis in human MDA-MB-231 cells assessed as increase in caspases 3/7 activity at 10 uM after 24 hrs by Caspase-Glo assay relative to control; assay type: functional
Method in brief: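 Executioner caspase-3/7 activity read after 24 h exposure at 10 µM and expressed relative to DMSO-treated control. Basal activity per 7.5 x 10⁴ cells was recorded. Mean±SEM of three separate experiments.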

MDA-MB-231 [22] = test: Cell cycle arrest in human MDA-MB-231 cells assessed as decrease in accumulation of S phase at 10 uM after 24 hrs by propidium iodide staining based flow cytometric analysis; assay type: functional
MDA-MB-231 [23] = test: Induction of mitochondrial membrane disruption in human MDA-MB-231 cells assessed as mitochondrial phosphatidylglycerol level at 14 uM after 24 hrs relative to control; assay type: functional
MDA-MB-231 [24] = test: Induction of apoptosis in human MDA-MB-231 cells assessed as viable cells at 10 uM after 48 hrs by annexin VFITC/7AAD staining based flow cytometry (reference value: 86.2 +/- 2.3%); assay type: functional; conditions: MDA-MB-231, 48 h, read-out: Activity; method in brief: as §2
MCF7 [25] = test: Induction of apoptosis in human MCF7 cells assessed as increase in caspases 3/7 activity at 10 uM after 48 hrs by Caspase-Glo assay; assay type: functional, cell-based
MDA-MB-231 [26] = test: Cytotoxicity against human MDA-MB-231 cells assessed as decrease in ATP production at 10 uM after 24 hrs in presence of mitochondrial permeability transition pore inhibitor cyclosporin A by CellTiter-Glo luminescent assay; assay type: functional, cell-based
Method in brief: (§3)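 ATP formation read in MDA-MB-231 cells co-treated with BAPTA-AM (5 or 25 µM) or with cyclosporin A (10 or 20 µM).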

MDA-MB-231 [27] = test: Cytotoxicity against human MDA-MB-231 cells assessed as ATP production at 10 uM after 48 hrs by CellTiter-Glo luminescent assay relative to control; assay type: functional
MDA-MB-231 [28] = test: Cytotoxicity against human MDA-MB-231 cells assessed as decrease in ATP production at 10 uM after 24 hrs in presence of Ca2+ chelator BAPTA-AM by CellTiter-Glo luminescent assay; assay type: functional, cell-based; method in brief: as §3
MDA-MB-231 [29] = test: Induction of reactive oxygen species in human MDA-MB-231 cells after 2 to 6 hrs by 2',7'-dichlorofluorescin dye based flow cytometric analysis; assay type: functional, cell-based
Method in brief: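 Pro-oxidant stress followed by flow cytometry using 2',7'-dichlorofluorescin diacetate after 2-6 h of treatment in MDA-MB-231 cells.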

MDA-MB-231 [30] = test: Induction of apoptosis in human MDA-MB-231 cells assessed as early apoptotic cells at 10 uM after 48 hrs by annexin VFITC/7AAD staining based flow cytometry (reference value: 6.6 +/- 1.4%); assay type: functional; method in brief: as §2
MCF7 [31] = test: Cytotoxicity against human MCF7 cells assessed as decrease in ATP production at 10 uM up to 72 hrs by CellTiter-Glo luminescent assay; assay type: functional, cell-based
MDA-MB-231 [32] = test: Cell cycle arrest in human MDA-MB-231 cells assessed as decrease in accumulation of G0G1 phase at 10 uM after 24 hrs by propidium iodide staining based flow cytometric analysis; assay type: functional
MCF-10A = test: Cytotoxicity against human MCF10A cells assessed as decrease in ATP production at 10 to 20 uM after 48 hrs by CellTiter-Glo luminescent assay; assay type: cell-based
MDA-MB-468 [33] = test: Induction of apoptosis in human MDA-MB-468 cells assessed as increase in caspases 3/7 activity at 10 uM after 48 hrs by Caspase-Glo assay; assay type: functional, cell-based
MDA-MB-231 [34] = test: Induction of apoptosis in human MDA-MB-231 cells assessed as plasma membrane phospholipid phosphatidylcholine level per 1.05 X 10^7 cells at 14 uM after 24 hrs (reference value: 91 +/- 9 ug); assay type: functional
MDA-MB-231 [35] = test: Induction of mitochondrial membrane disruption in human MDA-MB-231 cells assessed as mitochondrial cardiolipin level at 14 uM after 24 hrs relative to control; assay type: functional

In the case of `COc1ccc(NC(=O)NCCCCCCCCCCCCCCCC(=O)O)cc1`, the Activity (MDA-MB-231 [1]) is reported as “inactive” and the Activity (MDA-MB-231 [2]) is reported as “inactive”.
With `Cc1cc(NC(=O)NCCCCCCCCCCCCCCCC(=O)O)ccc1Cl` the Activity (MDA-MB-231 [1]) was “inactive”, the Activity (MDA-MB-231 [3]) was “inactive” and the Activity (MDA-MB-231 [2]) was “inactive”. For the same compound, the Activity (MDA-MB-231 [4]) was “inactive” and the Activity (MDA-MB-231 [5]) was “inactive”.
`O=C(O)CCCCCCCCCCCCCCCNC(=O)Nc1ccc(Cl)cc1` was tested, and the Activity (MDA-MB-231 [1]) was “inactive” and the Activity (MDA-MB-231 [2]) was “inactive”.
In the case of `CC(C)(C)c1ccc(NC(=O)NCCCCCCCCCCCCCCCC(=O)O)cc1`, the Activity (MDA-MB-231 [1]) is reported as “inactive” and the Activity (MDA-MB-231 [2]) is reported as “inactive”.
`Cc1ccc(NC(=O)NCCCCCCCCCCCCCCCC(=O)O)cc1` was tested, and the Activity (MDA-MB-231 [1]) was “inactive” and the Activity (MDA-MB-231 [2]) was “inactive”.
In the case of `O=C(O)CCCCCCCCCCCCCCCNC(=O)Nc1ccc(Cl)c(C(F)(F)F)c1`, the Activity (Mus musculus) is reported as “Non-Toxic”, the Activity (MDA-MB-231 [6]) is reported as “Active” and the Activity (MDA-MB-231 [7]) is reported as “Active”. The Activity (MDA-MB-231 [8]) was “inactive”, the Activity (T47D [9]) was “Active” and the Activity (MDA-MB-231 [10]) was “Active”. For the same compound, the Activity (T47D [11]) was “Active”, the Activity (MDA-MB-231 [12]) was “Active” and the Activity (MDA-MB-468 [13]) was “Active”. The Activity (MDA-MB-231 [14]) was 5.9%, the Activity (MDA-MB-231 [15]) was “inactive” and the Activity (MDA-MB-231 [16]) was 20%. For the same compound, the Activity (MDA-MB-231 [17]) was “Active”, the Activity (MDA-MB-231 [18]) was 20% and the Activity (MDA-MB-231 [19]) was “Dose-dependent effect”. For the same compound, the Activity (MDA-MB-231 [20]) was 72%, the Activity (MDA-MB-231 [21]) was 203% and the Activity (MDA-MB-231 [2]) was 32%. For the same compound, the Activity (MDA-MB-231 [22]) was “Active”, the Activity (MDA-MB-231 [23]) was 61% and the viability at 10 µM (MDA-MB-231 [24]) was 62.4%. For the same compound, the Activity (MCF7 [25]) was “inactive”, the Activity (MDA-MB-231 [26]) was “Active” and the Activity (MDA-MB-231 [4]) was “Active”. The Activity (MDA-MB-231 [5]) was “Active”, the Activity (MDA-MB-231 [27]) was 30% and the Activity (MDA-MB-231 [28]) was “Active”. The Activity (MDA-MB-231 [29]) was “inactive”, the Activity (MDA-MB-231 [30]) was 11% and the Activity (MCF7 [31]) was “Active”. The Activity (MDA-MB-231 [32]) was “Active”, the Activity (MCF-10A) was “Non-Toxic” and the Activity (MDA-MB-468 [33]) was “inactive”. It also gave an Activity (MDA-MB-231 [34]) of 88 µg and an Activity (MDA-MB-231 [35]) of 61%.
